The values below come from ChEMBL document CHEMBL1255487, “Preclinical evaluation of the antifolate QN254, 5-chloro- N'6'-(2,5-dimethoxy-benzyl)-quinazoline-2,4,6-triamine, as an antimalarial drug candidate” (Antimicrob Agents Chemother, 2010).

Molecules are shown by their SMILES. pKi: −log10 of the molar value.

A short description of series [1]: Oral bioavailability in CD-1 mouse at 25 mg/kg. It is filed as ADME, organism-based. The conditions noted are these: in vivo. In short, it runs like this:
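Mice dosed with 25 mg/kg p.o. as a 2.5 mg/ml suspension in 0.5% CMC, or with 5 mg/kg i.v. at 1 mg/ml in 10% NMP, 30% PEG 400 and 60% of 10% vitamin E-TPGS. Blood sampled at several time points. Plasma extracted with acidified acetonitrile (8:1) and quantified by LC-MS, LLOQ 12 ng/ml.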

Series [2] is described as follows: Clearance in Wistar rat at 5 mg/kg, iv. It is filed as ADME, organism-based. The conditions noted are these: in vivo. Also on record: dose 5 mg/kg, route intravenous. In short, it runs like this:
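Rats dosed with 25 mg/kg p.o. as a 2.5 mg/ml suspension in 0.5% CMC, or with 5 mg/kg i.v. at 1 mg/ml in 10% NMP, 30% PEG 400 and 60% of 10% vitamin E-TPGS. Plasma sampled over time, extracted with acidified acetonitrile (8:1) and quantified by LC-MS, LLOQ 12 ng/ml.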

The next series has as its target T1, Dihydrofolate reductase (Homo sapiens, UniProt P00374).
T1 sequence (P00374 whole entry): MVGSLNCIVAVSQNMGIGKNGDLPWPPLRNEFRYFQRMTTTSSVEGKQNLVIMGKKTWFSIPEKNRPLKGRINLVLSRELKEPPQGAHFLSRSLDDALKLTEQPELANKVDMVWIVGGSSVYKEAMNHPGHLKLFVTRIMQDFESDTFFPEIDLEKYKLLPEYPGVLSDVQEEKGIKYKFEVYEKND
As to the kind of experiment: Binding affinity to human recombinant DHFR expressed in Escherichia coli BL21(DE3) by competitive binding assay.

The subject of a further series is Plasmodium berghei. As to the kind of experiment: Antimalarial activity against Plasmodium berghei ANKA infected in NMRI mice (Mus musculus) assessed as cure rate at 15 mg/kg, perorally administered as single dose measured on day 3 postinfection. To be noted: route oral. It is filed as functional. In short, it runs like this: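 Female NMRI mice (20–22 g), 5 per group, infected intravenously with 0.2 ml of 1 × 10^8 parasitized erythrocytes/ml from a fresh donor mouse. Compound suspended in 0.5% carboxymethyl cellulose and given orally. Survival followed to day 30 post-infection; an animal was scored cured if it survived to day 30 without parasites.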

`COc1ccc(OC)c(CNc2ccc3nc(N)nc(N)c3c2Cl)c1`: in series [1], the bioavailability (usually the share of a dose that reaches the circulation, judged against a reference dose that is usually intravenous) worked out at 100%. Besides, in series [2], the clearance (usually the rate of elimination divided by the concentration) was found to be 17 mL/min/kg. The negative logarithm of the Ki (pKi) (as a rule, −log10 of the Ki, conventionally taken in molar units) at Dihydrofolate reductase was 7.99. Moreover, in the series with Plasmodium berghei, the Activity worked out at 0%.
